In PubChem BioAssay:
Records with an inconclusive call do not appear.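 Rule for the calls, unless noted: active = viability increase at or above a cutoff of the median across tested compounds plus 3 SD (cut at about 8.5% in these data, passing the limit was not always enough); inconclusive = some gains above the cutoff, reason not given; inactive = the rest.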

Experiments:
[1] = OD615 S. cerevisiae growth inhibition, permissive medium, pilot counter-assay, permissive growth control for S. cerevisiae lifespan shortening project (AID 705;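 active = growth inhibition above 25% in both replicates, a cutoff set 3 SD above the mean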); conditions: OD615, 24 h, at 10 µM, stronger effect = higher value
Outline: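 System: engineered DeaD yeast; Medium: permissive raffinose/galactose medium; Compound dosing: 10 µM single dose, 0.25% DMSO; Incubation: 4 h cell pre-growth, 24 h exposure at 30 °C; Technique: OD at 615 nm; Evaluation: growth inhibition from lowered OD615 after 24 h.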

[2] = Restrictive medium S. cerevisiae growth inhibition, OD615, pilot screen of yeast lifespan reduction project, restrictive growth control (AID 706;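 active = growth inhibition above a set limit, 3 SD over mean compound inhibition, in both replicates, cut at about 43% in these data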;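 note: modified DeaD lifespan yeast strain shifted to restrictive glucose medium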); conditions: OD615, 48 h, at 10 µM, stronger effect = higher value
Outline: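 Material: modified S. cerevisiae; buffer or medium: CSMM-D glucose medium; doses: one concentration, 10 µM final, 0.25% DMSO; incubation: 48 h compound exposure at 30 °C; detection: optical density at 615 nm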

[3] = viability gain of MRP-1-high H69AR cells under doxorubicin, pilot screen, MRP-1 activator project, CellTiter-Glo, duplicate (AID 807); conditions: H69AR viability with doxorubicin, CellTiter-Glo luminescence; at 10 µM; stronger effect = higher value;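 note: compound pretreatment 18-22 h then 72 h combined with doxorubicin; 0% = doxorubicin alone and 100% = vehicle without doxorubicin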
[4] = growth suppression of beta-catenin knockout HCT116, pilot screen, human colon tumor cells (AID 823;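 active = cell viability at or below a set limit in both duplicate runs, the limit being the all-compound median minus 4 SD, cut at about 23% in these data, passing the limit was not always enough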;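 note: 0% = wells killed by 20 µM Hyamine and 100% = untreated DMSO cell wells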); conditions: CellTiter-Glo, 60 h, at 10 µM, stronger effect = lower value
[5] = growth suppression of PTEN-deleted HCT116, pilot screen, cell-based, HCT116 clonal line, CellTiter-Glo (AID 824;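 active = viability at or below 27.92% in each of two runs, the all-compound median minus 4 SD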;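 note: 0% = 20 µM Hyamine control and 100% = vehicle cell control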); conditions: 60 h, at 10 µM, stronger effect = lower value
[6] = inhibitors of the yeast RAM network, pilot screen, dse1pr::URA3 reporter, 5-FOA selection (AID 869;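 active = inhibition over a set limit, the all-compound mean plus 3 SD, in both replicate runs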;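 note: 0% = DMSO wells with no growth and 100% = 10 µM 1-NA-PP1 with full growth; RAM network block rescues cells from 5-FOA so hits raise OD615 growth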); conditions: S. cerevisiae dse1pr::URA3 5-FOA growth, OD615, 2 d; at 10 µM; stronger effect = higher value; strain carries analog-sensitive mutant Cbk1 kinase
[7] = RAM signaling pathway blockade in yeast – S. cerevisiae, Pdr1DBD-CYC8 efflux-inhibited sensitized strain, primary screen (AID 1298;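 active = RAM network inhibition above 8.4% in each of two replicates, 3 SD over the compound average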;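 note: 0% = DMSO untreated cells without growth and 100% = 10 µM 1-NA-PP1 full growth; higher means more yeast growth rescued from 5-FOA killing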); conditions: S. cerevisiae cbk1-as DSE1-URA3 strain, 5-FOA growth OD615, 2 d; at 50 µM; stronger effect = higher value

CC1=C(C(=O)OCC2CCCO2)C(c2ccncc2)C2=C(CCCC2=O)N1 (configuration not stated)
inactive: growth inhibition [1] -16.7% | growth inhibition [2] -8.36% | viability increase [3] -1.77% | viability [4] 98.9% | viability [5] 98.1% | inhibition [6] 2.9% | RAM network inhibition [7] 1.82%

CCOc1ccc(C2c3c(oc4ccccc4c3=O)C(=O)N2c2ccccn2)cc1OC (configuration not stated)
inactive: growth inhibition [1] -15.4% | growth inhibition [2] -25.5% | viability increase [3] -4.13% | viability [4] 92.3% | viability [5] 96.2% | inhibition [6] 1.44% | RAM network inhibition [7] 1.32%

Cc1ccc(S(=O)(=O)/N=C/c2ccco2)cc1
inactive: growth inhibition [1] -11.7% | growth inhibition [2] -12.3% | viability increase [3] -1.73% | viability [4] 105% | viability [5] 100% | inhibition [6] 0.625% | RAM network inhibition [7] 6.25%

COc1cc(C(=O)NCC(c2cccnc2)N2CCN(c3ccccc3)CC2)cc(OC)c1OC (configuration not stated)
inactive: growth inhibition [1] -6.31% | growth inhibition [2] -10.5% | viability increase [3] -4.26% | viability [4] 98.4% | viability [5] 92.5% | inhibition [6] 2.09% | RAM network inhibition [7] 2.64%

CC(C)N(Cc1nc(-c2ccccc2)no1)S(=O)(=O)c1ccccc1
inactive: growth inhibition [1] -10.8% | growth inhibition [2] -9.29% | viability increase [3] 1.67% | viability [4] 89.3% | viability [5] 79.5% | inhibition [6] 0.555% | RAM network inhibition [7] 4.95%

Cc1oc(-c2cccs2)nc1CS(=O)CC(=O)NCCc1ccccc1 (configuration not stated)
inactive: growth inhibition [1] 0.14% | growth inhibition [2] 34.7% | viability increase [3] -0.31% | viability [4] 86.1% | viability [5] 97.5% | inhibition [6] 2.6% | RAM network inhibition [7] 7.8%

CCOc1ccc(-n2c(SCC(=O)NCc3ccco3)nc3c([nH]c4ccccc43)c2=O)cc1
inactive: growth inhibition [1] -2.76% | growth inhibition [2] -7.4% | viability increase [3] -3.17% | viability [4] 68.5% | viability [5] 64.1% | inhibition [6] 1.14% | RAM network inhibition [7] 7.07%

COc1ccc(NC(=O)c2cnc3ccccn3c2=O)cc1OC
inactive: growth inhibition [1] -5.08% | growth inhibition [2] 4.28% | viability increase [3] -0.04% | viability [4] 101% | viability [5] 91.3% | inhibition [6] 0.665% | RAM network inhibition [7] 1.96%

CCCc1cc(C(=O)NCc2ccc(OC)cc2)no1
inactive: growth inhibition [1] -7.46% | growth inhibition [2] 18.4% | viability increase [3] -0.95% | viability [4] 107% | viability [5] 99.3% | inhibition [6] 1.78% | RAM network inhibition [7] -0.68%

CC(=O)c1c(C)nn(C(=O)c2cccs2)c1C
inactive: growth inhibition [1] 1.07% | growth inhibition [2] 5.09% | viability increase [3] -0.49% | viability [4] 91% | viability [5] 106% | inhibition [6] 1.89% | RAM network inhibition [7] -0.62%

CC(=O)N1CCC2(CC1)C(C#N)=C(N)Oc1n[nH]c(C)c12
inactive: growth inhibition [1] -6.98% | growth inhibition [2] 14.8% | viability increase [3] 0.18% | viability [4] 97.9% | viability [5] 98.2% | inhibition [6] 1.04% | RAM network inhibition [7] 6.55%

N#Cc1ccc(OCCN2C(=O)NC3(CCSC3)C2=O)cc1 (configuration not stated)
inactive: growth inhibition [1] -2.65% | growth inhibition [2] -19% | viability increase [3] -1.88% | viability [4] 101% | viability [5] 94.4% | inhibition [6] 0.975% | RAM network inhibition [7] 0.56%

COC(=O)c1ccc(C2c3c(oc4ccccc4c3=O)C(=O)N2CCCN2CCOCC2)cc1 (configuration not stated)
inactive: growth inhibition [1] -2.57% | growth inhibition [2] -3.54% | viability increase [3] -4.63% | viability [4] 87.6% | viability [5] 82.9% | inhibition [6] 0.54% | RAM network inhibition [7] 0.48%

COc1ccc(OC)c(NC(=O)CNC(=O)Cn2ccc3ccccc3c2=O)c1
inactive: growth inhibition [1] -9.38% | growth inhibition [2] 10.5% | viability increase [3] -1.6% | viability [4] 104% | viability [5] 90.5% | inhibition [6] 3.29% | RAM network inhibition [7] -0.05%

Cc1nc(C)c(C(=O)Nc2cccc(C)c2C)o1
inactive: growth inhibition [1] -5.6% | growth inhibition [2] -15.8% | viability increase [3] -3.05% | viability [4] 109% | viability [5] 90.1% | inhibition [6] 3.58% | RAM network inhibition [7] 1.53%

O=S(=O)(NCCc1cn2ccccc2n1)c1ccc2c(c1)OCCO2
inactive: growth inhibition [1] -2.27% | growth inhibition [2] -2.71% | viability increase [3] -2.56% | viability [4] 105% | viability [5] 97% | inhibition [6] 1.62% | RAM network inhibition [7] 2.25%

CSc1ccc(C2C(C#N)=C(N)N(c3ccccc3)C3=C2C(=O)CCC3)cc1 (configuration not stated)
inactive: growth inhibition [1] -11.5% | growth inhibition [2] -19.7% | viability increase [3] -7.43% | viability [4] 69.5% | viability [5] 74.6% | inhibition [6] 1.18% | RAM network inhibition [7] 2.23%

Cc1sc2nc(SCC(=O)N(CCO)CCO)n(C3CCCCC3)c(=O)c2c1C
inactive: growth inhibition [1] -10.3% | growth inhibition [2] 0.44% | viability increase [3] -2.54% | viability [4] 99% | viability [5] 104% | inhibition [6] 2.33% | RAM network inhibition [7] 10.7%

Cc1csc2ncc(C(=O)Nc3ccc(C(F)(F)F)cc3)c(=O)n12
inactive: growth inhibition [1] -10.2% | growth inhibition [2] -17.2% | viability increase [3] -2.44% | viability [4] 84.8% | viability [5] 85.8% | inhibition [6] 3.73% | RAM network inhibition [7] 3.03%

CCOC(=O)c1c(N)sc(C(N)=O)c1C
inactive: growth inhibition [1] -17.3% | growth inhibition [2] -8.77% | viability increase [3] -1.19% | viability [4] 95.3% | viability [5] 97.3% | inhibition [6] 1.25% | RAM network inhibition [7] 0.78%

CCOc1ccc2[nH]c(C)c(CN(C)C)c(=O)c2c1
inactive: growth inhibition [1] 1.46% | growth inhibition [2] 9.84% | viability increase [3] -1.41% | viability [4] 99.4% | viability [5] 95.1% | inhibition [6] -0.27% | RAM network inhibition [7] 4.03%

O=C(NCc1cn2ccsc2n1)c1cccs1
inactive: growth inhibition [1] -11.6% | growth inhibition [2] 2.67% | viability increase [3] -2.88% | viability [4] 95.1% | viability [5] 95.8% | inhibition [6] 1.04% | RAM network inhibition [7] 7.64%

COc1ccccc1-n1c2c(cc(C(=O)N3CCC(C)CC3)c1=O)C(=O)CC(C)(C)C2
inactive: growth inhibition [1] -21.2% | growth inhibition [2] -5.49% | viability increase [3] -0.6% | viability [4] 101% | viability [5] 90.7% | inhibition [6] 0.005% | RAM network inhibition [7] 4.67%

CC(=O)Nc1nnc(SCC(=O)NC(C)(C)C)s1
inactive: growth inhibition [1] -6.89% | growth inhibition [2] 1.67% | viability increase [3] -0.33% | viability [4] 94.8% | viability [5] 98.8% | inhibition [6] 1.88% | RAM network inhibition [7] 0.36%

CCCOc1ccc(C2c3c(oc4cc(C)c(C)cc4c3=O)C(=O)N2CCCN2CCOCC2)cc1 (configuration not stated)
inactive: growth inhibition [1] 8% | growth inhibition [2] 1.72% | viability increase [3] -2.28% | viability [4] 81.9% | viability [5] 89% | inhibition [6] 0.075% | RAM network inhibition [7] 0.73%

CC1CCCCN1C(=O)c1ccccc1NC(=O)c1ccco1 (configuration not stated)
inactive: growth inhibition [1] -17.6% | growth inhibition [2] -14.8% | viability increase [3] -2.69% | viability [4] 94.7% | viability [5] 96.5% | inhibition [6] 2.17% | RAM network inhibition [7] 1.7%

Cc1ccc(CSc2nnc(Cn3c(=O)sc4ccccc43)n2C)cc1
inactive: growth inhibition [1] -10.6% | growth inhibition [2] 5.88% | viability increase [3] 2.44% | viability [4] 95.8% | viability [5] 88.2% | inhibition [6] 2.75% | RAM network inhibition [7] 6.03%

CCCC1(C(=O)O)NC(c2cccc(OC)c2O)C2C(=O)N(c3ccccc3)C(=O)C21 (configuration not stated)
inactive: growth inhibition [1] -0.085% | growth inhibition [2] -4.29% | viability increase [3] -0.36% | viability [4] 96.4% | viability [5] 97.4% | inhibition [6] 0.49% | RAM network inhibition [7] -0.78%

O=C(Nc1nccs1)C1CCN(S(=O)(=O)c2cccnc2)CC1
inactive: growth inhibition [1] -4.93% | growth inhibition [2] 3.12% | viability increase [3] -0.26% | viability [4] 102% | viability [5] 101% | inhibition [6] 0.905% | RAM network inhibition [7] -0.78%

CCCN1CCN(CCCNC(=O)c2cc3c(=O)n(C)c4ccccc4c3n2C)CC1
inactive: growth inhibition [1] -5.02% | growth inhibition [2] 0.66% | viability increase [3] -7.07% | viability [4] 64.1% | viability [5] 65.3% | inhibition [6] 0.68% | RAM network inhibition [7] 1.89%

O=C(c1ccco1)N1CCN(c2ncccn2)CC1
inactive: growth inhibition [1] -12.9% | growth inhibition [2] -5.72% | viability increase [3] -1.88% | viability [4] 98.9% | viability [5] 96.3% | inhibition [6] 2.97% | RAM network inhibition [7] -0.22%

CCOC(=O)NC(Nc1nnc(SCC)s1)(C(F)(F)F)C(F)(F)F
inactive: growth inhibition [1] -3.14% | growth inhibition [2] 2.81% | viability increase [3] -2.85% | viability [4] 89.8% | viability [5] 91% | inhibition [6] 1.5% | RAM network inhibition [7] 3.2%

CC(=O)N1CCc2cc(C(=O)CN3CCC(C)CC3)ccc21
inactive: growth inhibition [1] -5.91% | growth inhibition [2] -4.73% | viability increase [3] -2.46% | viability [4] 104% | viability [5] 93.6% | inhibition [6] 1.56% | RAM network inhibition [7] 7.51%

O=C(CC1Sc2ncnn2C1=O)Nc1ccc(Br)cc1 (configuration not stated)
inactive: growth inhibition [1] -5.64% | growth inhibition [2] -9.71% | viability increase [3] -1.23% | viability [4] 106% | viability [5] 100% | inhibition [6] 1.93% | RAM network inhibition [7] 5.71%

CC(C)COC(=O)c1cc(=O)[nH]c2ccccc12
inactive: growth inhibition [1] -4.92% | growth inhibition [2] -14.4% | viability increase [3] -2.47% | viability [4] 87.4% | viability [5] 84.1% | inhibition [6] 0.855% | RAM network inhibition [7] 0.1%

Cc1ccc(NC(=O)C2C3C=CC4(CN(Cc5cccnc5)C(=O)C24)O3)cc1 (configuration not stated)
inactive: growth inhibition [1] 5.17% | growth inhibition [2] -7.85% | viability increase [3] -1.21% | viability [4] 74.4% | viability [5] 97.3% | inhibition [6] 0.77% | RAM network inhibition [7] 2.87%
